The source made the active and inactive calls. No cut-off for these calls is given here.
Tests used:
SW-620 = test: Growth inhibition of human SW620 cells by NCI standard protocol based method; format: functional
Procedure, shortened: (§1)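 NCI 60-cell-line screen, standard NCI protocol. Single high dose of 10⁻⁵ M first, then a 5-dose assay across the full panel. Reported as GI₅₀, TGI and LC₅₀, the molar concentrations giving 50% net growth inhibition, total growth inhibition and 50% net cell death. Where an effect was not reached, the highest tested concentration was used.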

K562 [1] = test: Induction of mitotic arrest in human K562 cells; format: functional, cell-based
[2] = Growth inhibition of human COLO205 cells by NCI standard protocol based method; format: functional; conditions: COLO 205
Procedure, shortened: (§2)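 NCI full 60-cell-line panel, 5-dose assay to the NCI standard protocol. GI₅₀ is the molar concentration inhibiting 50% net cell growth. Mean graph midpoint is averaged over all lines; where the effect is not reached, the highest tested concentration is used.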

NCI-H23 = test: Growth inhibition of human NCI-H23 cells by NCI standard protocol based method; format: functional; procedure, shortened: as §2
[3] = Growth inhibition of human HCC2998 cells by NCI standard protocol based method; format: functional; conditions: HCC 2998; procedure, shortened: as §2
NCI-H226 = test: Growth inhibition of human NCI-H226 cells by NCI standard protocol based method; format: functional; procedure, shortened: as §2
UACC-62 = test: Growth inhibition of human UACC62 cells by NCI standard protocol based method; format: functional; procedure, shortened: as §1
MCF7 = test: Growth inhibition of human MCF7 cells by NCI standard protocol based method; format: functional; procedure, shortened: as §2
[4] = Growth inhibition of human HOP92 cells by NCI standard protocol based method; format: functional; conditions: HOP-92; procedure, shortened: as §2
IGROV-1 = test: Growth inhibition of human IGROV1 cells by NCI standard protocol based method; format: functional; procedure, shortened: as §2
HCT-15 = test: Growth inhibition of human HCT15 cells by NCI standard protocol based method; format: functional; procedure, shortened: as §2
[5] = Growth inhibition of human SF539 cells by NCI standard protocol based method; format: functional; conditions: SF-539; procedure, shortened: as §2
HT-29 = test: Growth inhibition of human HT-29 cells by NCI standard protocol based method; format: functional; procedure, shortened: as §2
MDA-MB-468 = test: Growth inhibition of human MDA-MB-468 cells by NCI standard protocol based method; format: functional; procedure, shortened: as §2
SK-OV-3 = test: Growth inhibition of human SKOV3 cells by NCI standard protocol based method; format: functional; procedure, shortened: as §1
HOP-62 = test: Growth inhibition of human HOP62 cells by NCI standard protocol based method; format: functional; procedure, shortened: as §2
M14 = test: Growth inhibition of human M14 cells by NCI standard protocol based method; format: functional; procedure, shortened: as §2
HL-60(TB) = test: Growth inhibition of human HL-60(TB) cells by NCI standard protocol based method; format: functional
Procedure, shortened: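 Tested in the NCI 60-cell-line screen under its standard protocol. A single-dose prescreen was run at 10⁻⁵ M, then a five-dose assay. GI50 is the molar concentration that inhibits net cell growth by 50%.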

Tubulin (Homo sapiens) = Tubulin (Homo sapiens) (UniProt P68371+Q9H4B7+P0DPH7+P68366+Q13509+Q71U36+P04350+Q3ZCM7+P07437+P68363+Q9BQE3+Q6PEY2+Q13885+Q9BVA1+Q9BUF5); test: Inhibition of colchicine binding to tubulin (unknown origin); format: protein-complex assay
K562 [6] = test: Growth inhibition of human K562 cells at 10 uM incubated for 24 hrs by trypan blue dye exclusion assay; format: functional; conditions: K562, 24 h, read-out: GI
Procedure, shortened: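 K562 cells in medium with 5% FBS at 37 °C, 5% CO₂. About 2 × 10⁵ cells/mL cultured 24 h, then compound added at 10 μM. After 24 h exposure, cells counted by hemocytometer and viability scored by trypan blue exclusion, reported as percent growth inhibition.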

MDA-MB-435 = test: Growth inhibition of human MDA-MB-435 cells by NCI standard protocol based method; format: functional; procedure, shortened: as §2
A498 = test: Growth inhibition of human A498 cells by NCI standard protocol based method; format: functional; procedure, shortened: as §2
OVCAR-3 = test: Growth inhibition of human OVCAR3 cells by NCI standard protocol based method; format: functional; procedure, shortened: as §2
SF-268 = test: Growth inhibition of human SF268 cells by NCI standard protocol based method; format: functional; procedure, shortened: as §2
[7] = Growth inhibition of human NCI60 cells by NCI standard protocol based method; format: functional; procedure, shortened: as §2
K562 [8] = test: Selectivity index, ratio of IC50 for human HuDe cells to IC50 human K562 cells
Procedure, shortened: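 Index taken as the ratio of HuDe to K562 IC₅₀. For K562: about 2 × 10⁵ cells/mL, compounds added at graded concentrations, viable count by trypan blue exclusion with a hemocytometer after 24 h. For HuDe primary epidermal cells: 2 × 10⁴ cells/mL, drugs or 0.1% DMSO added 24 h after seeding, MTT read at 570 nm (690 nm blank) after 72 h.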

SK-MEL-2 = test: Growth inhibition of human SK-MEL-2 cells by NCI standard protocol based method; format: functional; procedure, shortened: as §2
[9] = Growth inhibition of human RXF393 cells by NCI standard protocol based method; format: functional; conditions: RXF 393; procedure, shortened: as §2
SNB-75 = test: Growth inhibition of human SNB75 cells by NCI standard protocol based method; format: functional; procedure, shortened: as §1
CCRF-CEM = test: Growth inhibition of human CCRF-CEM cells by NCI standard protocol based method; format: functional; procedure, shortened: as §2
K562 [10] = test: Growth inhibition of human K562 cells by NCI standard protocol based method; format: functional; procedure, shortened: as §2
KM12 = test: Growth inhibition of human KM12 cells by NCI standard protocol based method; format: functional; procedure, shortened: as §2
[11] = Growth inhibition of human RPMI8226 cells by NCI standard protocol based method; format: functional; conditions: RPMI-8226; procedure, shortened: as §2
PC-3 = test: Growth inhibition of human PC3 cells by NCI standard protocol based method; format: functional; procedure, shortened: as §2
[12] = Growth inhibition of human SF295 cells by NCI standard protocol based method; format: functional; conditions: SF-295; procedure, shortened: as §2
ACHN = test: Growth inhibition of human ACHN cells by NCI standard protocol based method; format: functional; procedure, shortened: as §2
K562 [13] = test: Growth inhibition of human K562 cells incubated for 24 hrs by trypan blue dye exclusion assay; format: functional, cell-based; conditions: K562, 24 h
Procedure, shortened: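 K562 cells, about 2 × 10⁵ cells/mL, precultured 24 h, then exposed 24 h to a range of compound concentrations. Viable cells counted by hemocytometer with trypan blue exclusion to derive IC₅₀.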

OVCAR-5 = test: Growth inhibition of human OVCAR5 cells by NCI standard protocol based method; format: functional; procedure, shortened: as §2
SR = test: Growth inhibition of human SR cells by NCI standard protocol based method; format: functional; procedure, shortened: as §1
DU-145 = test: Growth inhibition of human DU145 cells by NCI standard protocol based method; format: functional; procedure, shortened: as §2
[14] = Growth inhibition of human MOLT4 cells by NCI standard protocol based method; format: functional; conditions: MOLT-4; procedure, shortened: as §2
786-0 = test: Growth inhibition of human 786-0 cells by NCI standard protocol based method; format: functional; procedure, shortened: as §2
U-251 = test: Growth inhibition of human U251 cells by NCI standard protocol based method; format: functional; procedure, shortened: as §1
CAKI-1 = test: Growth inhibition of human CAKI-1 cells by NCI standard protocol based method; format: functional; procedure, shortened: as §2
UO-31 = test: Growth inhibition of human UO31 cells by NCI standard protocol based method; format: functional; procedure, shortened: as §1

SMILES: COc1cc(NC(=O)COc2ccccc2)c(C(N)=O)cc1OC
- GI50 (SW-620): 646 nM
- Activity (K562 [1]): Active
- GI50 [2]: 453 nM
- GI50 (NCI-H23): 1320 nM
- GI50 [3]: 3.33 µM
- GI50 (NCI-H226): 42.8 µM
- GI50 (UACC-62): 2520 nM
- GI50 (MCF7): 661 nM
- GI50 [4]: 17.7 µM
- GI50 (IGROV-1): 4.07 µM
- GI50 (HCT-15): 804 nM
- GI50 [5]: 563 nM
- GI50 (HT-29): 437 nM
- GI50 (MDA-MB-468): 848 nM
- GI50 (SK-OV-3): 3.58 µM
- GI50 (HOP-62): 1750 nM
- GI50 (M14): 4 µM
- GI50 (HL-60(TB)): 293 nM
- inhibition (Tubulin (Homo sapiens)): inactive
- inhibition of growth at 10 µM (K562 [6]): 72.8%
- GI50 (MDA-MB-435): 614 nM
- GI50 (A498): 2770 nM
- GI50 (OVCAR-3): 472 nM
- GI50 (SF-268): 6.77 µM
- GI50 [7]: 1950 nM
- LC50 [7]: 93.3 µM
- TGI ([7]; read-out: pTGI (converted)): 49 µM
- Ratio IC50 (K562 [8]): 280.52
- GI50 (SK-MEL-2): 203 nM
- GI50 [9]: 1690 nM
- GI50 (SNB-75): 547 nM
- GI50 (CCRF-CEM): 562 nM
- GI50 (K562 [10]): 310 nM
- GI50 (KM12): 443 nM
- GI50 [11]: 2270 nM
- GI50 (PC-3): 2230 nM
- GI50 [12]: 930 nM
- GI50 (ACHN): 8.12 µM
- IC50 (K562 [13]): 580 nM
- GI50 (OVCAR-5): 15 µM
- GI50 (SR): 515 nM
- GI50 (DU-145): 914 nM
- GI50 [14]: 2910 nM
- GI50 (786-0): 7.32 µM
- GI50 (U-251): 777 nM
- GI50 (CAKI-1): 3.8 µM
- GI50 (UO-31): 13.5 µM

From ChEMBL document CHEMBL3612047, “Synthesis, antiproliferative activity and possible mechanism of action of novel 2-acetamidobenzamides bearing the 2-phenoxy functionality” (Bioorg Med Chem, 2015)
